Key:
[1] = test system: Brassica rapa subsp. oleifera; experiment: Herbicidal activity against Brassica rapa subsp. oleifera assessed as inhibition of fresh plant weight at 150 g/ha using postemergence protocol measured after 24 days under green house conditions; details: post-emergence
Amaranthus retroflexus [2] = experiment: Herbicidal activity against Amaranthus retroflexus assessed as inhibition of fresh plant weight at 300 g/ha using postemergence protocol measured after 24 days under green house conditions; details: post-emergence
[3] = test system: Brassica rapa subsp. oleifera; experiment: Herbicidal activity against Brassica rapa subsp. oleifera assessed as inhibition of fresh plant weight at 750 g/ha using preemergence protocol measured after 24 days under green house conditions; details: pre-emergence
Spirodela polyrhiza [4] = experiment: Inhibition of chlorophyll in Spirodela polyrhiza fronds at 1 ug/mL using light intensity of 45 uE/m2/s measured after 7 days; type: functional; details: 168 h
In short: (§1)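 Giant duckweed assay. Compound in DMF dropped onto filter paper, solvent evaporated 15 min, paper placed in flask with 15 mL fresh medium and shaken >10 min. 10 fronds inoculated per flask and grown 7 days at 23-26 °C, 16 h light/8 h dark, ca. 45 µE m^-2 s^-1. DMF plus medium served as control. Chl extracted in 96% ethanol overnight at 4 °C; OD read at 665 and 649 nm; content expressed as percent of control.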

Digitaria [5] = experiment: Herbicidal activity against Digitaria adscendens assessed as inhibition of fresh plant weight at 750 g/ha using preemergence protocol measured after 24 days under green house conditions; details: in Digitaria adscendens, pre-emergence
[6] = test system: Brassica rapa subsp. oleifera; experiment: Herbicidal activity against Brassica rapa subsp. oleifera assessed as inhibition of fresh plant weight at 750 g/ha using postemergence protocol measured after 24 days under green house conditions; details: post-emergence
[7] = test system: Brassica rapa subsp. oleifera; experiment: Herbicidal activity against Brassica rapa subsp. oleifera assessed as inhibition of fresh plant weight at 75 g/ha using postemergence protocol measured after 24 days under green house conditions; details: post-emergence
Spirodela polyrhiza [8] = experiment: Inhibition of chlorophyll in Spirodela polyrhiza fronds at 10 ug/mL using light intensity of 45 uE/m2/s measured after 7 days; type: functional; details: 168 h
In short: as §1

Amaranthus retroflexus [9] = experiment: Herbicidal activity against Amaranthus retroflexus assessed as inhibition of fresh plant weight at 75 g/ha using postemergence protocol measured after 24 days under green house conditions; details: post-emergence
Amaranthus retroflexus [10] = experiment: Herbicidal activity against Amaranthus retroflexus assessed as inhibition of fresh plant weight at 150 g/ha using postemergence protocol measured after 24 days under green house conditions; details: post-emergence
Amaranthus retroflexus [11] = experiment: Herbicidal activity against Amaranthus retroflexus assessed as inhibition of fresh plant weight at 600 g/ha using postemergence protocol measured after 24 days under green house conditions; details: post-emergence
Echinochloa crus-galli [12] = experiment: Herbicidal activity against Echinochloa crus-galli (barnyard grass) assessed as inhibition of fresh plant weight at 750 g/ha using preemergence protocol measured after 24 days under green house conditions; details: pre-emergence
[13] = test system: Brassica rapa subsp. oleifera; experiment: Herbicidal activity against Brassica rapa subsp. oleifera assessed as inhibition of fresh plant weight at 600 g/ha using postemergence protocol measured after 24 days under green house conditions; details: post-emergence
Amaranthus retroflexus [14] = experiment: Herbicidal activity against Amaranthus retroflexus assessed as inhibition of fresh plant weight at 750 g/ha using postemergence protocol measured after 24 days under green house conditions; details: post-emergence
Amaranthus retroflexus [15] = experiment: Herbicidal activity against Amaranthus retroflexus assessed as inhibition of fresh plant weight at 750 g/ha using preemergence protocol measured after 24 days under green house conditions; details: pre-emergence
Digitaria [16] = experiment: Herbicidal activity against Digitaria adscendens assessed as inhibition of fresh plant weight at 750 g/ha using postemergence protocol measured after 24 days under green house conditions; details: in Digitaria adscendens, post-emergence
[17] = test system: Brassica rapa subsp. oleifera; experiment: Herbicidal activity against Brassica rapa subsp. oleifera assessed as inhibition of fresh plant weight at 300 g/ha using postemergence protocol measured after 24 days under green house conditions; details: post-emergence
Echinochloa crus-galli [18] = experiment: Herbicidal activity against Echinochloa crus-galli (barnyard grass) assessed as inhibition of fresh plant weight at 750 g/ha using postemergence protocol measured after 24 days under green house conditions; details: post-emergence
[19] = test system: Brassica rapa subsp. oleifera; experiment: Herbicidal activity against Brassica rapa subsp. oleifera assessed as inhibition of fresh plant weight at 600 g/ha using preemergence protocol measured […] under green house conditions; type: functional; details: pre-emergence
In short: (§2)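 Pre-emergence treatment. Aboveground fresh weight measured 24 days later; percent inhibition calculated against controls. Two replicates per treatment.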

Echinochloa crus-galli [20] = experiment: Herbicidal activity against Echinochloa crus-galli (barnyard grass) assessed as inhibition of fresh plant weight at 600 g/ha using preemergence protocol […] under green house conditions; type: functional; details: pre-emergence
In short: as §2

Echinochloa crus-galli [21] = experiment: Herbicidal activity against Echinochloa crus-galli (barnyard grass) assessed as inhibition of fresh plant weight at 600 g/ha using postemergence protocol measured […] under green house conditions; type: functional; details: post-emergence
In short: (§3)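 Weed seedlings at one-leaf-and-one-stem stage sprayed post-emergence with test solution at 750, 600, 300, 150 or 75 g/ha. Aboveground fresh weight determined 24 days after treatment; percent inhibition calculated relative to controls. Two replicates per treatment.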

Digitaria [22] = experiment: Herbicidal activity against Digitaria adscendens assessed as inhibition of fresh plant weight at 600 g/ha using postemergence protocol […] under green house conditions; type: functional; details: in Digitaria adscendens, post-emergence
In short: as §3

Digitaria [23] = experiment: Herbicidal activity against Digitaria adscendens assessed as inhibition of fresh plant weight at 600 g/ha using preemergence protocol […] under green house conditions; type: functional; details: in Digitaria adscendens, pre-emergence
In short: as §2

Amaranthus retroflexus [24] = experiment: Herbicidal activity against Amaranthus retroflexus assessed as inhibition of fresh plant weight at 600 g/ha using preemergence protocol measured […] under green house conditions; type: functional; details: pre-emergence
In short: as §2

SMILES	inhibition at 150 g/ha [1] [%]	inhibition at 300 g/ha (Amaranthus retroflexus [2]) [%]	inhibition at 750 g/ha [3] [%]	inhibition at 1 µg/mL (Spirodela polyrhiza [4]) [%]	inhibition at 750 g/ha (Digitaria [5]) [%]	inhibition at 750 g/ha [6] [%]	inhibition at 75 g/ha [7] [%]	inhibition at 10 µg/mL (Spirodela polyrhiza [8]) [%]	inhibition at 75 g/ha (Amaranthus retroflexus [9]) [%]	inhibition at 150 g/ha (Amaranthus retroflexus [10]) [%]	inhibition at 600 g/ha (Amaranthus retroflexus [11]) [%]	inhibition at 750 g/ha (Echinochloa crus-galli [12]) [%]	inhibition at 600 g/ha [13] [%]	inhibition at 750 g/ha (Amaranthus retroflexus [14]) [%]	inhibition at 750 g/ha (Amaranthus retroflexus [15]) [%]	inhibition at 750 g/ha (Digitaria [16]) [%]	inhibition at 300 g/ha [17] [%]	inhibition at 750 g/ha (Echinochloa crus-galli [18]) [%]	further results
Cc1cc(-c2cccc(C(F)(F)F)c2)c(Nc2ccccc2F)nn1	67	58	18	100	15	100	60	100	39	48	75	0	96	100	0	40	88	21	
Cc1cc(-c2cccc(C(F)(F)F)c2)c(Nc2cccc(C(F)(F)F)c2)nn1	72	42	0	100	0	96	48	100	32	37	54	0	88	95	0	0	79	8	
Cc1cc(-c2cccc(C(F)(F)F)c2)c(Nc2ccccc2)nn1	74	43	48	100	43	99	66	100	18	41	61	43	92	60	33	0	84	15	
Cc1ccc(Nc2nnc(C)cc2-c2cccc(C(F)(F)F)c2)cc1	39	28	82	95	17	99		96		17	59	0	59	85	90	18	54	2	
CCOC(=O)n1nc(C)cc(-c2cccc(C(F)(F)F)c2)c1=O								100			61		55						inhibition at 600 g/ha [19]: 87%; inhibition at 600 g/ha (Echinochloa crus-galli [20]): 46%; inhibition at 600 g/ha (Echinochloa crus-galli [21]): 0%; inhibition at 600 g/ha (Digitaria [22]): 13%; inhibition at 600 g/ha (Digitaria [23]): 100%; inhibition at 600 g/ha (Amaranthus retroflexus [24]): 100%
